From PubChem
SF-1 act = activates the human nuclear receptor SF-1 | Q13285 | activation, % at 10 µM | actives 1.9% (n = 65,000) | CHO-K1 Gal4-SF-1 LBD luciferase reporter; % increase over DMSO SF-1-specific signal | AID 522;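 active = activation above the mean activation of all tested compounds plus 3 SD, cut at about 50% in these data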
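Assay system: CHO-K1 cells co-transfected with Gal4 DBD–human SF-1 LBD, 5xGal4 luciferase reporter; doses: 10 µM only; incubation: 20 h compound exposure at 37 °C after 1 h cell settling; signal: luciferase light emission; evaluation: percent activation versus DMSO; repeats: one test per compound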
RORa activator = RORA (human) activation. activation, % at 10 µM. CHO-K1 Gal4-RORA LBD luciferase reporter, luminescence; percent increase over mock-subtracted basal signal. P35398. actives 1.5% (n = 65,000);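 active = activation above the mean of all tested compounds plus 3 SD, cut at about 49% in these data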
MT1-MMP txn act = activates MT1-MMP transcription | actives 0.16% (n = 86,000) | HT1080 MT1-MMP promoter luciferase reporter, luminescence, overnight; stronger effect = higher value | activation factor at 10 µM;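 active = activation factor of at least 2 for MT1-MMP transcription at 10 µM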
JNK3 blocker = blocks human JNK3 kinase activity; inhibition, % at 8 µM; actives 0.61% (n = 60,000); AID 746; purified JNK3 kinase activity, HTS; P53779; in the data active = inhibition above about 17%
Target sequence (P53779 whole entry, looked up): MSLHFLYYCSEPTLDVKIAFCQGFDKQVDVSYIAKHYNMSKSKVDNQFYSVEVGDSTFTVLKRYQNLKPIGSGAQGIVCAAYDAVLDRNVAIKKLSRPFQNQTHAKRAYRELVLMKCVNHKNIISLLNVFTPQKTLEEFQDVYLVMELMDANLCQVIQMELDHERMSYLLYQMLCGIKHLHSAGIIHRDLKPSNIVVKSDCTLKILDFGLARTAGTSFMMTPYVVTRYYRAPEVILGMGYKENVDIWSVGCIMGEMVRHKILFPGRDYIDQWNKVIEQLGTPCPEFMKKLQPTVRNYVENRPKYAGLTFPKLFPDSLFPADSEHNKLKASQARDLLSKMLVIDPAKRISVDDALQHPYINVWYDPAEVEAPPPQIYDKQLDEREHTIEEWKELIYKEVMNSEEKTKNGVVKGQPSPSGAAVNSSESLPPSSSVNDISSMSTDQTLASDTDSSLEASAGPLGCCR
Each line names hits and unclear results; the compound was inactive in the other large screens. A selection: hits, their analogues and other compounds. The true share with any hit is near 2.3%.

CCOC(=O)C1=C(CSc2nc(C)ccc2C#N)OC(N)=C(C#N)C1c1cccc(OC)c1OC (stereo not drawn)	none
COCCn1c(C)cc(C(=O)COC(=O)c2ccc3ncsc3c2)c1C	SF-1 act 52
CCOC(=O)c1ccccc1NC(=O)CSc1nnnn1C	none (no result: SF-1 act, RORa activator, JNK3 blocker)
Nc1nc(SCc2ccccc2)ns1	SF-1 act 55.0
Cc1nc2ccccc2c(=O)n1/N=C/c1ccccn1	SF-1 act 50
COc1ccc(NC(=O)c2oc3ccccc3c2C)c(OC)c1	SF-1 act 58, RORa activator 62 (no result: JNK3 blocker)
CCN(CC)c1ccc(C(=O)Nc2cccc(F)c2)cc1	SF-1 act 54
CC(=O)Nc1cccc2c1C(=O)NC2=O	none
C#CCCCC(=O)Nc1ccccc1	none (no result: SF-1 act, RORa activator, JNK3 blocker)
c1coc(CN(Cc2ccco2)c2ncnc3c2oc2ccccc23)c1	none (no result: SF-1 act, RORa activator, JNK3 blocker)
COc1ccc(NC(=O)c2oc3ccccc3c2NC(=O)c2ccc(OC)c(OC)c2)c(OC)c1	none
CC1=C(C(=O)OCc2ccccc2)C(c2ccc(Cl)cc2)NC(=O)N1CCCC(=O)O (stereo not drawn)	none (no result: SF-1 act, RORa activator, JNK3 blocker)
FC(F)(F)c1cc(-c2ccco2)nc(NCCc2ccccc2)n1	none (no result: SF-1 act, RORa activator, JNK3 blocker)
CC(=O)COc1ccc2c3c(c(=O)oc2c1C)CCCCC3	SF-1 act 54
Fc1ccccc1CSc1nc2ncccc2[nH]1	SF-1 act 51
Cc1sc(NC(=O)c2ccc(Cl)s2)c(C(N)=O)c1C	SF-1 act 100.9, RORa activator 65.5, MT1-MMP txn act 2.2
Nc1nc(Nc2ccc(Cl)cc2Cl)nc(C(F)(F)F)n1	SF-1 act 85, RORa activator 56
CCOC(=O)c1cnc(-c2ccccc2)nc1N(C)C	none (no result: SF-1 act, RORa activator, JNK3 blocker)
Cc1cc(N2CCN(C(=O)c3ccco3)CC2)n2ncc(-c3ccccc3)c2n1	SF-1 act 65
Cc1cc(N2CCN(C(=O)c3ccco3)CC2)n2ncnc2n1	none (no result: JNK3 blocker)
CCCCSc1nnc(-c2ccccc2N)c(=O)[nH]1	RORa activator 57.8
Nc1nc(Nc2ccccc2Br)nc(C(F)(F)F)n1	none
C#CCn1cnc2c(cnn2-c2ccc(C)c(C)c2)c1=O	SF-1 act 57.9 (no result: MT1-MMP txn act)
Cc1c(C(=O)NCc2ccco2)sc2nc(-c3ccccc3)cn12	SF-1 act 52, RORa activator 87
c1ccc2c(c1)NC1(CCCCC1)n1c-2nc2ccccc21	RORa activator 52.9
COc1ccc2oc(=O)c(-c3nnc(NCc4ccco4)s3)cc2c1	SF-1 act 81, RORa activator 80
O=C(Nc1scc(-c2ccc(F)cc2)c1C(=O)O)c1ccco1	none
O=C(CCN1C(=O)c2ccccc2C1=O)Nc1ccc(-c2cn3ccsc3n2)cc1	SF-1 act 65
c1ccc2c(-c3nnc(SCc4cn5ccccc5n4)o3)c[nH]c2c1	none (no result: SF-1 act, RORa activator, JNK3 blocker)
O=c1cc(-c2ccccc2)[nH]c2nc3ccccc3n12	JNK3 blocker 19
Cn1c(=O)[nH]c(=O)c2c1nc(N1CCOCC1)n2CCSc1ncccn1	none
Cc1sc(NC(=O)c2ccco2)nc1-c1ccccc1	none (no result: SF-1 act, RORa activator, JNK3 blocker)
c1ccc2c(c1)NC1(CCCCCC1)n1c-2nc2ccccc21	none (no result: SF-1 act, RORa activator, JNK3 blocker)
Nc1cc(N)nc(SCc2cccnc2)n1	none
CN(C)/C=N/c1c(C#N)cnn1-c1ncnc2sc(-c3ccccc3)cc12	none
Cc1nc2sc(-c3ccccc3)cc2c(=O)n1-n1cccc1	SF-1 act 89
O=C(CN1C(=O)c2ccccc2C1=O)Nc1ccc(-c2nc3ccccc3o2)cc1	none
O=C(C1CCCN(S(=O)(=O)c2cccc3cccnc23)C1)N1CCN(c2ccc(F)cc2)CC1 (stereo not drawn)	none
Fc1cccc(F)c1CSc1nc2ccccc2[nH]1	none (no result: SF-1 act, RORa activator, JNK3 blocker)
CCC(C)NS(=O)(=O)c1ccc(NS(=O)(=O)c2ccc(F)cc2)cc1 (stereo not drawn)	none (no result: SF-1 act, RORa activator, JNK3 blocker)
CCC(=O)n1nc(-c2ccc(OC)cc2)nc1SC	none (no result: SF-1 act, RORa activator, JNK3 blocker)
COc1ccc(NC(=O)c2cc(C3CC3)on2)c(OC)c1	SF-1 act 56
COc1ccccc1-n1cnc2cc(NCc3ccco3)ccc21	SF-1 act 55.7, RORa activator 50.3
Cc1cc(NC(=O)c2ccco2)ncc1NC(=O)Cc1ccccc1	RORa activator 57
O=S(=O)(c1ccc(C2CCCCC2)cc1)N1CCCC1	none (no result: SF-1 act, RORa activator, JNK3 blocker)
Cc1nc(NC(=O)c2ccco2)sc1C(=O)Nc1ccc(Br)cc1	none
CCCCCCN(C(=O)CCCCCN1C(=O)NC(c2cccc([N+](=O)[O-])c2)C(C(=O)OCc2ccccc2)=C1C)C(C(=O)NCCCC)c1ccc(OCC(=O)OC)c(C(=O)OC)c1 (stereo not drawn)	none (no result: SF-1 act, RORa activator, JNK3 blocker)
COC(=O)c1ccc(C(=O)OC)c(NC(=O)c2oc(C)nc2C)c1	none
O=C(CCCC(=O)N1CCc2ccccc21)N1CCc2ccccc21	none
O=C1N(CCCN2C(=O)C3(OCCO3)c3ccccc32)c2ccccc2C12OCCO2	RORa activator 53
COc1ccc(NC(=O)N2CCCc3ccccc32)cc1	none
COC(=O)c1sc(NC(=O)c2ccco2)nc1C	SF-1 act 50
CC(=O)Nc1cccc(NC(=O)c2oc3ccccc3c2C)c1	SF-1 act 51 (no result: MT1-MMP txn act)
O=C(COc1ccc(F)cc1)N1CCC(c2ccccc2)C1 (stereo not drawn)	MT1-MMP txn act 2.1 (no result: SF-1 act, RORa activator, JNK3 blocker)
CC(=O)Cc1nsc(NC(=O)c2ccc(COc3ccccc3)o2)n1	none
O=c1c2ccccc2nnn1CSc1nnc2sc3ccccc3n12	none (no result: MT1-MMP txn act)
O=C(NCCSCc1ccccc1)c1ccc(C2SCC(=O)N2Cc2ccccc2)cc1 (stereo not drawn)	none (no result: SF-1 act, RORa activator, JNK3 blocker)
CCn1c(SCc2nc(-c3ccc(OC)c(OC)c3)no2)nnc1-c1cccs1	none
Cc1cc2nn(-c3ccccc3)nc2cc1NC(=O)c1cccs1	RORa activator 95
COc1ccc(-c2nc(SC)n(C(=O)c3ccco3)n2)cc1	SF-1 act 58.0
CN(C)c1ccc(C(=O)OCC(=O)c2cccs2)cc1	SF-1 act 52.5 (no result: JNK3 blocker)
CCC1=C(C)N(CCCC(=O)O)C(=O)NC1c1cccc(Cl)c1Cl (stereo not drawn)	none (no result: SF-1 act, RORa activator, JNK3 blocker)
Cc1cc(C)nc(N2CCN(c3ncnc4c3cnn4Cc3ccc(Cl)cc3Cl)CC2)n1	none
Cn1nnc2c(NCc3ccco3)nccc21	none (no result: JNK3 blocker)
COC(=O)N1[C@H](C)C=C[C@]1(Cc1ccccc1)C(=O)NCc1ccc(N(C)C)cc1	none (no result: SF-1 act, RORa activator, JNK3 blocker)
O=C(CCN1C(=O)c2ccccc2C1=O)Nc1ccc(F)cc1	none
Cc1nc2c(C)cccn2c1/C(O)=C1\C(=O)C(=O)N(CCN2CCOCC2)C1c1cccs1 (stereo not drawn)	none (no result: SF-1 act, RORa activator, JNK3 blocker)
CCOc1ccccc1NC(=S)NCc1ccco1	none (no result: SF-1 act, RORa activator, JNK3 blocker)
O=c1c2ccccc2nc2n1CCCCN2	JNK3 blocker 21
CC1(C)Cc2nc3sc4c(=O)n(CC(=O)NCc5ccco5)cnc4c3cc2CO1	SF-1 act 62 (no result: JNK3 blocker)
Clc1ccc(-c2cn3cccnc3n2)cc1	none (no result: SF-1 act, RORa activator, JNK3 blocker)
Cc1cccc2c(=O)c(C(=O)NCCCN3CCOCC3)c[nH]c12	none (no result: SF-1 act, RORa activator, JNK3 blocker)
CCC(CO)Nc1ncnc2c1cnn2-c1ccc(OC)cc1 (stereo not drawn)	SF-1 act 101, RORa activator 61
Cc1c(O)ccc2c3c(c(=O)oc12)CCCC3	none
c1ccc(CSc2nnc(-c3c[nH]c4ccccc34)o2)cc1	RORa activator 79.6
Cc1nc2ccccc2c(=O)n1/N=C/c1ccc(N(C)C)cc1	none
CC(=O)C(C)Oc1ccc2c3c(c(=O)oc2c1C)CCCC3 (stereo not drawn)	RORa activator 60
COc1ccccc1-n1cnc2cc(NCc3cccs3)ccc21	none (no result: SF-1 act, RORa activator, JNK3 blocker)
CCOC(=O)c1[nH]c(C)c(C(=O)Nc2ccc(Cl)cc2)c1C	none
Clc1ccc(-n2ncc3c(NCc4ccc5c(c4)OCO5)ncnc32)cc1	none
